Reference: ChEMBL document CHEMBL4613293, “Pyridobenzothiazolones Exert Potent Anti-Dengue Activity by Hampering Multiple Functions of NS5 Polymerase” (ACS Med Chem Lett, 2020)
Activity calls are given as the source filed them. The calls are words filed in the database; no cut-off is given here.

What was measured:
[1] = test system: dengue virus type 2; experiment: Inhibition of Dengue virus NS5 RNA-dependent RNA polymerase assessed as reduction in de novo initiation activity at 30 uM incubated for 1 hr relative to control
Method in brief: (§1)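 Purified recombinant full-length DENV2 NS5 polymerase was tested in two formats: primer-independent (de novo initiation) and primer-dependent (elongation). Compound at a single 30 μM; % inhibition reported.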

[2] = test system: dengue virus type 2; experiment: Inhibition of Dengue virus NS5 RNA-dependent RNA polymerase assessed as reduction in elongation activity at 30 uM incubated for 1 hr relative to control; method in brief: as §1
[3] = Inhibition of Dengue virus NS5 RNA-dependent RNA polymerase assessed as reduction in elongation activity incubated for 1 hr; design: species or system dengue virus type 2
Method in brief: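 Elongation (primer-dependent) activity of purified recombinant full-length DENV2 NS5 was measured over a concentration series with fluorescence read-out. Compound-only wells corrected for autofluorescence. IC50 is 50% inhibition of elongation, average ± SD from one experiment in duplicate.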

[4] = Cytotoxicity against human HuH7 cells assessed as reduction in cell viability incubated for 48 hrs by CellTiter Glo Luminescent assay; format: cell-based, Huh-7
Method in brief: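 HuH7 viability was read by CellTiter-Glo luminescence in parallel with the infection dose–response. CC50 is the concentration reducing viability by 50%.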

[5] = test system: dengue virus type 2; experiment: Antiviral activity against Dengue virus 2 EDEN 3295 infected in human HuH7 cells assessed as reduction in virus replication incubated for 48 hrs by plaque reduction assay; format: functional, organism-based; settings: EDEN 3295, Huh-7, 48 h
Method in brief: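 DENV2 EDEN 3295 in human hepatoma HuH7 cells, treated 48 h. Infectious virus quantified by plaque assay. Dose–response from 0.01 to 100 μM after an initial 10 μM screen. EC50 is the concentration giving 50% inhibition of replication, reported as average ± SD of two independent experiments.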

[6] = Selectivity index, ratio of CC50 for human HuH7 cells to EC50 for Dengue virus 2 EDEN 3295 infected in human HuH7 cells; format: toxicity, cell-based; settings: read-out: Ratio CC50/EC50
Method in brief: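 Selectivity index is CC50 (CellTiter-Glo, HuH7) divided by EC50 (plaque assay, DENV2 EDEN 3295, 48 h, HuH7).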

[7] = test system: Zika virus; experiment: Antiviral activity against Zika virus H/PF/2013 infected in human HuH7 cells assessed as reduction in virus replication incubated for 24 hrs by plaque reduction assay; format: functional, organism-based; settings: H/PF/2013, Huh-7, 24 h
Method in brief: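 ZIKV H/PF/2013 in HuH7 cells, treated 24 h. Titres read by plaque assay. EC50 is the concentration giving 50% inhibition of replication, reported as average ± SD of two independent experiments.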

[8] = Selectivity index, ratio of CC50 for human HuH7 cells to EC50 for Zika virus H/PF/2013 infected in human HuH7 cells; format: toxicity, cell-based; settings: read-out: Ratio CC50/EC50
Method in brief: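 Selectivity index is CC50 (CellTiter-Glo, HuH7) divided by EC50 (plaque assay, ZIKV H/PF/2013, 24 h, HuH7).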

[9] = Inhibition of Dengue virus full length NS2b-NS3/NS5 interaction incubated for 1 hr by ELISA
Method in brief: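 Competitive ELISA measuring DENV NS3–NS5 binding across compound concentrations. IC50 reported as average ± SD from one experiment in duplicate.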

[10] = test system: dengue virus type 2; experiment: Inhibition of Dengue virus 2 NS5 assessed as reduction in NS5-3' UTR RNA at 25 uM incubated for 1 hr followed by 3' UTR RNA addition and measured after 20 mins by REMSA
Method in brief: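 RNA electrophoretic mobility shift with DENV NS5 at 1.28 μM and RNA at 0.16 μM (RNA/NS5 1:8), compound at 25 μM, 37 °C. Order of addition: compound, then NS5, then RNA. Band shift from complex formation scored on gel.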

[11] = test system: dengue virus type 1; experiment: Antiviral activity against Dengue virus 1 infected in human HuH7 cells assessed as reduction in virus replication incubated for 48 hrs by plaque reduction assay; format: functional, organism-based; settings: Huh-7, 48 h
[12] = test system: dengue virus type 3; experiment: Antiviral activity against Dengue virus 3 infected in human HuH7 cells assessed as reduction in virus replication incubated for 48 hrs by plaque reduction assay; format: functional, organism-based; settings: Huh-7, 48 h
[13] = test system: dengue virus type 4; experiment: Antiviral activity against Dengue virus 4 infected in human HuH7 cells assessed as reduction in virus replication incubated for 48 hrs by plaque reduction assay; format: functional, organism-based; settings: Huh-7, 48 h
[14] = test system: dengue virus type 2; experiment: Antiviral activity against Dengue virus 2 EDEN 3295 infected in human HuH7 cells assessed as reduction in viral titer at 10 uM over 10 passage incubated for 72 hrs by resistance development assay relative to control; format: functional; settings: EDEN 3295, Huh-7, 72 h
Method in brief: (§2)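 Resistance selection: DENV2-infected HuH7 cells were passaged under rising compound concentrations, 72 h per passage, up to P10. P10 viruses (parental or resistant clone) were expanded in C6/36 insect cells. Susceptibility was then tested in HuH7 at a single 10 μM dose, read as viral titer reduction versus control. Two independent experiments in duplicate; average ± SD.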

[15] = test system: dengue virus type 2; experiment: Antiviral activity against Dengue virus 2 EDEN 3295 clone 4_R infected in human HuH7 cells assessed as reduction in viral titer at 10 uM over 10 passage incubated for 72 hrs by resistance development assay relative to control; format: functional; settings: EDEN 3295, Huh-7, 72 h; method in brief: as §2
[16] = test system: dengue virus type 2; experiment: Antiviral activity against Dengue virus 2 EDEN 3295 infected in human HuH7 cells assessed as reduction in viral titer over 10 passages incubated for 72 hrs by resistance development assay; format: functional, organism-based; settings: EDEN 3295, Huh-7, 72 h
Method in brief: (§3)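 Virus came from HuH7 serial passage under increasing compound concentrations (72 h each, to P10) and was expanded in C6/36 cells. P10 parental DENV2 or resistant-clone virus was then tested dose-dependently in HuH7 cells with 48 h compound treatment, measuring viral inhibition. Single experiment with duplicates.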

[17] = test system: dengue virus type 2; experiment: Antiviral activity against Dengue virus 2 EDEN 3295 clone 4_R infected in human HuH7 cells assessed as reduction in viral titer over 10 passages incubated for 72 hrs by resistance development assay; format: functional, organism-based; settings: EDEN 3295, Huh-7, 72 h; method in brief: as §3

Row | Structure (SMILES) | inhibition [1] [%] | inhibition [2] [%] | IC50 [3] [µM] | EC50 [5] [µM] | EC50 [7] [µM] | IC50 [9] [µM] | inhibition [10] | EC50 [11] [µM] | EC50 [12] [µM] | EC50 [13] [µM] | CC50 at 48 h [4] [µM] | selectivity ratio [6] | selectivity ratio [8] | inhibition at 10 µM [14] [%] | inhibition at 10 µM [15] [%] | EC50 [16] [µM] | EC50 [17] [µM]
1 | O=c1c(-c2ccccc2)ccc2sc3ccc(OC4CCCCC4)cc3n12 | – | 6.3 | – | – | – | – | inactive | – | – | – | – | – | – | – | – | – | –
2 | O=C(NCCO)c1cc(-c2ccccc2)c(=O)n2c1sc1ccc(OC3CCCCC3)cc12 | 10 | 63.3 | – | 1.9 | 1.8 | – | – | – | – | – | 86.3 | 43 | 43 | – | – | – | –
3 | O=C(O)CCNC(=O)c1cc(-c2ccccc2)c(=O)n2c1sc1ccc(OC3CCCCC3)cc12 | – | 77.6 | 37.8 | 3.5 | 1 | 23.7 | Active | 7 | 7.8 | 6.9 | > 100 | > 30 | > 100 | 80 | 20 | 5.3 | 11.4
4 | O=C(NCc1ccccc1)c1cc(-c2ccccc2)c(=O)n2c1sc1ccc(OC3CCCCC3)cc12 | – | 31.2 | – | – | – | – | – | – | – | – | – | – | – | – | – | – | –
5 | O=C(NCc1ccc(O)cc1)c1cc(-c2ccccc2)c(=O)n2c1sc1ccc(OC3CCCCC3)cc12 | – | 44.8 | – | 1.8 | 1 | – | inactive | – | – | – | > 100 | > 50 | > 100 | – | – | – | –
6 | C#C[C@@]1(O)[C@H](O)[C@@H](CO)O[C@H]1n1ccc2c(N)ncnc21 | – | – | – | 1 | 0.2 | – | – | – | – | – | 100 | 100 | > 100 | – | – | – | –

Continued, in another order:

Row | inhibition [1] [%] | inhibition [2] [%] | IC50 [3] [µM] | EC50 [5] [µM] | EC50 [7] [µM] | IC50 [9] [µM] | inhibition [10] | EC50 [11] [µM] | EC50 [12] [µM] | EC50 [13] [µM] | Structure (SMILES) | CC50 at 48 h [4] [µM] | selectivity ratio [6] | selectivity ratio [8] | inhibition at 10 µM [14] [%] | inhibition at 10 µM [15] [%] | EC50 [16] [µM] | EC50 [17] [µM]
7 | 35.6 | 70.2 | – | – | – | – | – | – | – | – | Cn1cc(C(=O)N[C@@H](Cc2ccc(O)cc2)C(=O)O)cc(-c2ccccc2)c1=O | – | – | – | – | – | – | –
8 | 30.5 | 92.1 | 9.62 | 3.7 | 1.6 | 33.8 | – | – | – | – | O=C(N[C@@H](Cc1ccc(O)cc1)C(=O)O)c1cc(-c2ccccc2)c(=O)n2c1sc1ccc(OC3CCCCCC3)cc12 | 100 | 30 | > 50 | – | – | – | –
9 | 36.4 | 72.1 | 81.3 | – | – | – | – | – | – | – | O=C(N[C@@H](Cc1ccc(O)cc1)C(=O)O)c1cc(-c2ccccc2)c(=O)n(-c2cccc(OC3CCCCC3)c2)c1 | – | – | – | – | – | – | –
10 | 44.8 | 97.5 | 19.8 | – | – | – | – | – | – | – | O=C(N[C@@H](CO)C(=O)O)c1cc(-c2ccccc2)c(=O)n2c1sc1ccc(OC3CCCCC3)cc12 | – | – | – | – | – | – | –
11 | 40.7 | 93 | 9.16 | 2.1 | 0.4 | 42.4 | – | 2.8 | 2.8 | 1.7 | O=C(N[C@@H](Cc1ccc(O)cc1)C(=O)O)c1cc(-c2ccccc2)c(=O)n2c1sc1ccc(OC3CCCCC3)cc12 | > 100 | > 50 | > 100 | – | – | – | –
12 | 12.6 | 94.1 | 14.5 | 2.9 | 0.8 | 18.1 | – | 3.2 | 4.3 | 5.9 | O=C(N[C@@H](Cc1cccc(O)c1)C(=O)O)c1cc(-c2ccccc2)c(=O)n2c1sc1ccc(OC3CCCCC3)cc12 | > 100 | > 30 | > 100 | – | – | – | –
